Reference: article PMC3220747 (ACS chemical biology, 2011)
“Also recorded” adds a separate entry of the source. Where two headings read alike, the source gives them in different places. Values belong to the compound of their own block, whether it stands above or below them.

Columns and labels:
[1] = system: MDA-MB-231 cells; experiment: Cytotoxicity / cell proliferation; assay type: cell-based, human
Outline: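 MDA-MB-231 cells were exposed to test compound at the same concentrations and for the same incubation time as the transwell motility assay. MTT was added 2 h before measurement.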

[2] = biological target: uPAR·uPA interaction (suPAR277 and uPAATF) (Homo sapiens, UniProt Q03405); experiment: Surface plasmon resonance; assay type: binding; conditions: for SPR response with increasing concentration of compound: 5 to 100 μM
Chain of uPAR·uPA interaction (suPAR277 and uPAATF) (Q03405 23-299): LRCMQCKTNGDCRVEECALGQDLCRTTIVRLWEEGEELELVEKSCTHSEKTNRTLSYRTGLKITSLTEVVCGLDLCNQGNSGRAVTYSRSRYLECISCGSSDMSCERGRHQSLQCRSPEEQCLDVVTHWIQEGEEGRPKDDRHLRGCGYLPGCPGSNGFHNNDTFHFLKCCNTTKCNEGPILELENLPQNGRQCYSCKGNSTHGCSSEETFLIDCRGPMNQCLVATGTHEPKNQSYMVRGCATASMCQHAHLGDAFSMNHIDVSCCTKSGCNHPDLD
Outline: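 uPA amino-terminal fragment was amine-coupled to a CM5 chip at about 100 RU. Soluble uPAR (residues 1–277, expressed in Drosophila S2 cells) was injected with or without test compound (5–100 μM final, 5% DMSO) in HBS-EP plus 5% DMSO. Flow was 20 μL min⁻¹, with 180 s association and 90 s dissociation, and 5 mM HCl regeneration. DMSO-only protein controls were interleaved. IC50 was estimated from the plots.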

[3] = system: MDA-MB-231 cells; experiment: Invasion assay; assay type: cell-based, human; conditions: for number of cells able to invade through the membrane: MDA-MB-231, increasing concentration
Outline: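 Insert undersides were coated overnight at 4°C with 30 ng μl⁻¹ fibronectin, and filters were equilibrated 2 h in serum-free medium. Cells serum-starved 4 h were seeded at 5×10⁴ in 0.1% FBS medium with compound in the upper chamber, with 10% FBS medium plus compound or DMSO below. After 16 h at 37°C, 5% CO₂, filters were methanol-fixed and hematoxylin-stained. Invaded cells were counted in ten 200× fields.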

[4] = biological target: uPAR·uPA interaction (uPAR binding to uPAATF) (Homo sapiens, UniProt Q03405); experiment: Microtiter-based ELISA, uPAR binding to immobilized uPAATF; conditions: for activity in the ELISA at single concentration: 50 μM; for concentration-dependent inhibition of uPAR binding to uPAATF (ELISA): serial dilutions
Chain of uPAR·uPA interaction (uPAR binding to uPAATF) (Q03405 23-299): as above
Outline: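 Microtiter wells coated with uPAATF (purified by SP Sepharose […] exchange). Blocking used a 1:1 mix of Superblock in PBS with 0.04 M NaH₂PO₄/0.3 M NaCl buffer. uPAR binding was tested against serial dilutions of test compound. After incubation and washes, bound uPAR was detected with biotinylated antibody uPA1310 in 1% BSA/PBS for 1–2 h.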

[5] = biological target: T1, uPAR (Homo sapiens, UniProt Q03405); experiment: Fluorescence polarization; assay type: binding
T1 sequence (Q03405 23-299): as above

[6] = system: MDA-MB-231 cells; experiment: Transwell; assay type: cell-based, human
Outline: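 Wells were fibronectin-coated (30 ng μL⁻¹, 4°C overnight). Cells serum-starved 4 h were seeded at 5×10⁴ in 0.1% FBS medium with compound or DMSO in the upper chamber, with 10% FBS RPMI-1640 plus compound or 1% DMSO below, for 8 h at 37°C. Non-migrated cells were scraped off; filters were methanol-fixed 30 min and hematoxylin-stained 1 h. Cells in ten 200× fields were counted and averaged over three independent experiments.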

[7] = system: MDA-MB-231 cells lacking uPAR; experiment: Invasion assay with siRNA knockdown of uPAR; assay type: cell-based, human; conditions: MDA-MB-231 with siRNA knockdown of uPAR
Outline: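 Cells were transfected with uPAR siRNA, control siRNA or transfection reagent alone. After 48 h, knockdown was checked by immunoblot: 20 µg lysate on 12% SDS-PAGE, anti-uPAR probe, actin as loading control. Invasion without or with test compound then used fibronectin-coated transwells, with 0.1% FBS medium above and 10% FBS below, for 16 h at 37°C. Invaded cells were counted.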

[8] = biological target: T1, uPAR; experiment: Direct binding of IPR-456 to uPAR by FP; conditions: 10 μM GFD
[9] = system: MDA-MB-231 cells; experiment: Adhesion assay; assay type: cell-based, human
Outline: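 Wells coated overnight at 4°C with fibronectin (15 ng μl⁻¹) or vitronectin, then blocked 1 h with 0.5% BSA/PBS. Cells were serum-starved 3 h, trypsinized, and held at 2.5×10⁵ cells ml⁻¹ in 0.1% FBS DMEM with test compound or DMSO for 90 min at 37°C. After three PBS washes, remaining adherent cells were quantified by MTT.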

[10] = biological target: uPA binding to uPAR of MDA-MB-231 tumor cells (Homo sapiens, UniProt Q03405); experiment: Immunofluorescence imaging of cell surface uPA and uPAR; assay type: cell-based
Chain of uPA binding to uPAR of MDA-MB-231 tumor cells (Q03405 23-305 limits assumed): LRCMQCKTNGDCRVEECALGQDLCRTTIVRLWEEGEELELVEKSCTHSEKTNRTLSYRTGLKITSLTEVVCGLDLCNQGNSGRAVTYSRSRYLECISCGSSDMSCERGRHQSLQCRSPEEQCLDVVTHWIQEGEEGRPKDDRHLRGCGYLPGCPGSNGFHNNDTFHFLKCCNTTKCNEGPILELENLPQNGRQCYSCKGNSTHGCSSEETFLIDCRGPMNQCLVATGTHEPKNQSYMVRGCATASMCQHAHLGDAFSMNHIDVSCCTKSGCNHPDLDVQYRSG

[11] = system: MDA-MB-231 cells; experiment: Wound healing assay; assay type: cell-based, human; conditions: MDA-MB-231, 16 h
Outline: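 Confluent MDA-MB-231 monolayers were scratched with a pipette tip, washed, and cultured in complete medium containing test compound. The gap between wound edges was measured in three random regions immediately after wounding and at 16 h.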

[12] = read-out: IC50, inhibition of uPAATF binding to uPAR (ELISA)

IC50 [2]: 10 µM | IC50 [4]: 10 µM | activity in the ELISA at single concentration [4]: strong activity | concentration-dependent inhibition of uPAR binding to uPAATF (ELISA) [4]: concentration-dependent inhibition
Structure (SMILES): O=C(O)c1cccc(Nc2cc(N3CCCCCC3)c3noc4c3c2C(=O)c2ccccc2-4)c1 [IPR-803, 3-((3-(Azepan-1-yl)-6-oxo-6H-anthra[1,9-cd]isoxazol-5-yl)amino)benzoic acid]
effect on cell proliferation / cytotoxicity ([1]; MDA-MB-231, increasing concentration): concentration dependent inhibition of MDA-MB-231 cell proliferation; also recorded: some cytotoxicity | IC50 estimated from SPR plots, compared with ELISA [2]: nearly identical to those observed in the ELISA | SPR response with increasing concentration of compound [2]: concentration-dependent decrease in the response | number of cells able to invade through the membrane [3]: concentration-dependent reduction

Structure (SMILES): CC1CCN(c2cc(Nc3ccc(C(=O)O)cc3)c3c4c(onc24)-c2ccccc2C3=O)CC1 [IPR-808]
activity in the ELISA at single concentration [4]: strong activity | IC50 [4, 12]: 30 µM | concentration-dependent inhibition of uPAR binding to uPAATF (ELISA) [4]: concentration-dependent inhibition

Ki [5]: 0.14 µM | inhibition / binding in initial FP screen ([5]; single concentration of 50 μM): highest inhibition | IC50 [10]: 8 µM
Structure (SMILES): CC1CC(C)CN(c2cc(Nc3ccccc3C(=O)O)c3c4c(onc24)-c2ccccc2C3=O)C1 (stereo not shown) [IPR-456, 2-((3-(3,5-Dimethylpiperidin-1-yl)-6-oxo-6H-anthra[1,9-cd]isoxazol-5-yl)amino)benzoic acid]
concentration-dependent displacement of GFD-FAM ([5]; 0.78 μM to 100 μM): displace GFD-FAM in a concentration-dependent manner | effect on migration (Boyden chamber) [6]: blocked migration very weakly | toxicity within the timeframe of the invasion experiment ([1]; MDA-MB-231, 200 μM): minimal toxicity | toxicity within the timeframe of the invasion experiment ([1]; MDA-MB-231, up to 100 μM): no toxicity | cytotoxicity in the migration assays ([1]; same concentrations and incubation time as migration assays): Neither assay exhibited any cell cytotoxicity | inhibition of invasion ([3]; MDA-MB-231): about 60% | number of cells able to invade through the membrane [3]: concentration-dependent reduction | effect on invasion of cells lacking uPAR [7]: no effect on invasion | change of polarization with increasing uPAR in the presence of GFD [8]: no increase in the polarization was detected | concentration-dependent inhibition of uPAR binding to uPAATF (ELISA) [4]: complete concentration-dependent inhibition | effect on cell adhesion ([9]; fibronectin-coated wells): no effect on cell adhesion | effect on cell adhesion ([9]; vitronectin-coated wells): no effect on cell adhesion | uPAR immunostaining at the cell surface ([10]; MDA-MB-231): no change in the immunostaining pattern of uPAR | uPA staining at the cell surface ([10]; MDA-MB-231, compound added 30 min prior to immunostaining): significant concentration-dependent reduction of uPA staining | effect on migration (wound healing) [11]: little effect on migration

Structure (SMILES): CC1CC(C)CN(c2cc(NCCC(=O)O)c3c4c(onc24)-c2ccccc2C3=O)C1 (stereo not shown) [IPR-763]
IC50 estimated from SPR plots, compared with ELISA [2]: nearly identical to those observed in the ELISA | SPR response with increasing concentration of compound [2]: concentration-dependent decrease in the response | activity in the ELISA at single concentration [4]: strong activity | IC50 [4, 12]: 20 µM | concentration-dependent inhibition of uPAR binding to uPAATF (ELISA) [4]: concentration-dependent inhibition
